Source: ChEMBL document CHEMBL1811821, “Cystic fibrosis: a new target for 4-Imidazo[2,1-b]thiazole-1,4-dihydropyridines” (J Med Chem, 2011)
Activity calls are given as the source filed them. The rule behind the calls is not given here.

What was measured:
[1] = tested on: Cystic fibrosis transmembrane conductance regulator (Homo sapiens), P13569 [F508del]; experiment: Activity at CFTR F508 deletion mutant expressed in forskolin-stimulated FRT cells assessed as maximal increase in iodine influx measured as YFP quenching rate up to 20 uM after 24 hrs by fluorescence assay; assay type: cell-based
Chain of Cystic fibrosis transmembrane conductance regulator (Homo sapiens), P13569 [F508del] (P13569 as listed by the source): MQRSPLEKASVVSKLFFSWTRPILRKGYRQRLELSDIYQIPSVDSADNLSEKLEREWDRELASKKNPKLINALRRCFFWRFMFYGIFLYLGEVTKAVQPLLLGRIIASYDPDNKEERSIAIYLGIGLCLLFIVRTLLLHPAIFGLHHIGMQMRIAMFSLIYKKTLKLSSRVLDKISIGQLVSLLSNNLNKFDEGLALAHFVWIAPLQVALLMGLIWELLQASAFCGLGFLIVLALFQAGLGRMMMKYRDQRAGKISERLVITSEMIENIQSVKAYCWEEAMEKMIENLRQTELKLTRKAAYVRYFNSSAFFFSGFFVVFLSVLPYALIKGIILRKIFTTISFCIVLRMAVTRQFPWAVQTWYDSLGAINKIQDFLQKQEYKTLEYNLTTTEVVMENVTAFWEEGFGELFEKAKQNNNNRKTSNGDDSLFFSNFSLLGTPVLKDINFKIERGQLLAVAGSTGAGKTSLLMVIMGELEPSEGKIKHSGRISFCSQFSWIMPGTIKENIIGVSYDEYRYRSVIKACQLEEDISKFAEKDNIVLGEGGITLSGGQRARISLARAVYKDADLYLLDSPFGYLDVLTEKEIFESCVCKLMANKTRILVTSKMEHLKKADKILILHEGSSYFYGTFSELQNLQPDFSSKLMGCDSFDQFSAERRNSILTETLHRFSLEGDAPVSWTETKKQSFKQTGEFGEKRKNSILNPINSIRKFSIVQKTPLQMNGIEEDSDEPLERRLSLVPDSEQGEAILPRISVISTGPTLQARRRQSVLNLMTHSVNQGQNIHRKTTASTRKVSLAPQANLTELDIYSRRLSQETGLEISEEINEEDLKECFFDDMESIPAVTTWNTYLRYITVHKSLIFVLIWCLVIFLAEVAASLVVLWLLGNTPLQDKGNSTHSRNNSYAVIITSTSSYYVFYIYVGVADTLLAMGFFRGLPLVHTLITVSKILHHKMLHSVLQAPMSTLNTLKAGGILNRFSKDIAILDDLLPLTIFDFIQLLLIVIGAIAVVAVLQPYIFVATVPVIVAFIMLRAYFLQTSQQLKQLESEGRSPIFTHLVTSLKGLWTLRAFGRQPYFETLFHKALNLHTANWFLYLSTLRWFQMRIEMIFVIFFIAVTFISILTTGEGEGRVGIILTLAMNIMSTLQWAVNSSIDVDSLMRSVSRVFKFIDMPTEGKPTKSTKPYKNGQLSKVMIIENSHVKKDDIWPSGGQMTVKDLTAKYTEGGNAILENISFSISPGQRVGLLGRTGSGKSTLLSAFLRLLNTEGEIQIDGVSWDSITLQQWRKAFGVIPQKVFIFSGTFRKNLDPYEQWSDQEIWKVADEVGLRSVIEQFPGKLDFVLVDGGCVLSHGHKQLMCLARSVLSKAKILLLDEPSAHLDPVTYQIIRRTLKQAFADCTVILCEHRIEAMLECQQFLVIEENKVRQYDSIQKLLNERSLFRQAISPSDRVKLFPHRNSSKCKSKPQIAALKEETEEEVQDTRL
Method in brief: (§1)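 ΔF508-CFTR and halide-sensitive YFP coexpressed in FRT cells, held at 27 °C for 24 h for rescue, then stimulated 30–40 min with 20 μM forskolin with or without compound at 0.2, 2 and 20 μM. Fluorescence read before and after I– addition (100 mM final). Normalized decay fitted exponentially for maximal quenching rate; dose–response fitted with Hill equation for potency and maximal effect. Three independent determinations.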

[2] = tested on: Cystic fibrosis transmembrane conductance regulator (Homo sapiens), P13569 [F508del]; experiment: Activity at CFTR F508 deletion mutant expressed in forskolin-stimulated FRT cells assessed as maximal increase in iodine influx measured as YFP quenching rate at 0.2 uM after 24 hrs by fluorescence assay; assay type: cell-based; method in brief: as §1
[3] = Negative ionotropic activity in potassium depolarized guinea pig longitudinal smooth muscle assessed as inhibition of calcium-induced contraction; assay type: functional, Cavia porcellus
[4] = tested on: Cystic fibrosis transmembrane conductance regulator (Homo sapiens), P13569 [F508del]; experiment: Activity at CFTR F508 deletion mutant expressed in forskolin-stimulated FRT cells assessed as maximal increase in iodine influx measured as YFP quenching rate after 24 hrs by fluorescence assay; assay type: cell-based; method in brief: as §1
[5] = Binding affinity to CFTR F508 deletion mutant expressed in forskolin-stimulated FRT cells assessed as increase in iodine influx measured as YFP quenching rate after 24 hrs by fluorescence assay; assay type: cell-based; method in brief: as §1
[6] = species: Cavia porcellus; experiment: Negative ionotropic activity in potassium depolarized guinea pig longitudinal smooth muscle assessed as inhibition of calcium-induced contraction at 10^-6 M; assay type: functional
[7] = Negative chronotropic activity against potassium-induced contraction in guinea pig right atrium assessed as decrease atrial rate at 10^-5 M relative to control; assay type: functional; conditions: Cavia porcellus, Cardiac atrium
Method in brief: (§2)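 Spontaneously beating isolated guinea pig right atrium, pretreatment rate 165–190 beats/min. Drugs added cumulatively. Decrease in atrial rate expressed as percent change from control, n = 7–8. […] Control versus treated tested at each concentration by Student's t-test, P < 0.05. Mean ± SEM.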

[8] = Negative chronotropic activity against potassium-induced contraction in guinea pig right atrium assessed as decrease atrial rate; assay type: functional, tissue-based; conditions: Cavia porcellus, Cardiac atrium; method in brief: as §2
[9] = Negative ionotropic activity against potassium-induced contraction in guinea pig left atrium assessed as […] at 10^-5 M relative to control; assay type: functional; conditions: Cavia porcellus, Cardiac atrium
Method in brief: (§3)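 Isolated guinea pig left atrium paced at 1 Hz. Drugs added cumulatively. Negative inotropic effect expressed as percent change from control, n = 5–6. […] Student's t-test against control at each concentration, P < 0.05. Mean ± SEM.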

[10] = tested on: Aorta; experiment: Vasorelaxant activity in potassium depolarized guinea pig aortic strip assessed as inhibition of calcium-induced contraction at 10^-5 M; assay type: functional; conditions: Cavia porcellus
Method in brief: (§4)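 Guinea pig aortic strips depolarized with 80 mM K+, with cumulative drug addition. Relaxation given as mean ± SEM. […] Student's t-test against control, P < 0.05.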

[11] = Bronchodilatory activity in guinea pig trachea assessed as inhibition of carbachol-induced contraction at 10^-5 M; assay type: functional; conditions: Cavia porcellus
[12] = Negative chronotropic activity against potassium-induced contraction in guinea pig right atrium assessed as decrease atrial rate at 10^-4 M relative to control; assay type: functional; conditions: Cavia porcellus, Cardiac atrium; method in brief: as §2
[13] = Negative ionotropic activity against potassium-induced contraction in guinea pig left atrium assessed as […] at 10^-4 M relative to control; assay type: functional; conditions: Cavia porcellus, Cardiac atrium; method in brief: as §3
[14] = tested on: Aorta; experiment: Vasorelaxant activity in potassium depolarized guinea pig aortic strip assessed as inhibition of calcium-induced contraction at 10^-6 M; assay type: functional; conditions: Cavia porcellus; method in brief: as §4
[15] = species: Cavia porcellus; experiment: Negative ionotropic activity in potassium depolarized guinea pig longitudinal smooth muscle assessed as inhibition of calcium-induced contraction at 5 X 10^-8 M; assay type: functional
[16] = Negative ionotropic activity against potassium-induced contraction in guinea pig left atrium assessed as decrease in developed tension; conditions: Cavia porcellus, Cardiac atrium
[17] = Bronchodilatory activity in guinea pig trachea assessed as inhibition of carbachol-induced contraction at 10^-4 M; assay type: functional; conditions: Cavia porcellus
[18] = Bronchodilatory activity in guinea pig trachea assessed as inhibition of carbachol-induced contraction; assay type: functional, tissue-based, Cavia porcellus
[19] = Ratio EC50 for nifedipine to compound for negative […] activity against potassium-induced contraction in left atrium of guinea pig; assay type: functional, Cavia porcellus, Cardiac atrium
[20] = species: Cavia porcellus; experiment: Negative ionotropic activity in potassium depolarized guinea pig longitudinal smooth muscle assessed as inhibition of calcium-induced contraction at 10^-5 M; assay type: functional
[21] = species: Cavia porcellus; experiment: Negative ionotropic activity in potassium depolarized guinea pig longitudinal smooth muscle assessed as inhibition of calcium-induced contraction at 5 X 10^-5 M; assay type: functional
[22] = Negative ionotropic activity against potassium-induced contraction in guinea pig left atrium assessed as […] at 10^-6 M relative to control; assay type: functional; conditions: Cavia porcellus, Cardiac atrium; method in brief: as §3
[23] = Bronchodilatory activity in guinea pig trachea assessed as inhibition of carbachol-induced contraction at 10^-7 M; assay type: functional; conditions: Cavia porcellus
[24] = Negative chronotropic activity against potassium-induced contraction in guinea pig right atrium assessed as decrease atrial rate at 10^-6 M relative to control; assay type: functional; conditions: Cavia porcellus, Cardiac atrium; method in brief: as §2
[25] = Negative ionotropic activity against potassium-induced contraction in guinea pig left atrium assessed as […] at 5 X 10^-6 M relative to control; assay type: functional; conditions: Cavia porcellus, Cardiac atrium; method in brief: as §3
[26] = tested on: Aorta; experiment: Vasorelaxant activity in potassium depolarized guinea pig aortic strip assessed as inhibition of calcium-induced contraction at 10^-4 M; assay type: functional; conditions: Cavia porcellus; method in brief: as §4

| Structure (SMILES) | Activity [1] | Activity [2] | IC50 [3] [nM] | Emax [4] [ms-1] | Kd [5] [nM] | further results |
| --- | --- | --- | --- | --- | --- | --- |
| COC(=O)C1=C(C)NC(C)=C(C(=O)OC)C1c1c(Cl)nc2sc(C)cn12 | inactive | inactive |  |  |  |  |
| COC(=O)C1=C(C)NC(C)=C(C(=O)OC)C1c1c(Cl)nc2sc(C)c(C)n12 |  | inactive | 320 | 60 | 10900 | inhibition [6]: 78% |
| COC(=O)C1=C(C)NC(C)=C(C(=O)OC)C1c1c(-c2cc(OC)c(OC)c(OC)c2)nc2sc(Cl)cn12 | inactive | inactive |  |  |  |  |
| CCOC(=O)C1=C(C)NC(C)=C(C(=O)OCC)C1c1c(-c2ccccc2)nc2sc(C)cn12 |  | inactive | 250 | 60 | 14800 | inhibition at 10 µM [7]: 84%; EC50 [8]: 7150 nM; inhibition at 10 µM [9]: 44%; inhibition at 10 µM [10]: 5%; inhibition [6]: 83% |
| C=CCOC(=O)C1=C(C)NC(C)=C(C(=O)OCC=C)C1c1c(-c2ccc(OC(F)(F)F)cc2)nc2sccn12 |  | inactive | 5.3 | 60 | 4800 | inhibition at 10 µM [11]: 38%; inhibition at 100 µM [12]: 77%; EC50 [8]: 1970 nM; inhibition at 100 µM [13]: 88%; inhibition at 1 µM [14]: 31%; inhibition [15]: 90%; EC50 [16]: 730 nM |
| COC(=O)C1=C(C)NC(C)=C(C(=O)OC)C1c1c(Cl)nc2sc(Cl)cn12 |  | inactive | 680 | 60 | 6800 | inhibition at 100 µM [17]: 87%; IC50 [18]: 3660 nM; Ratio EC50 [19]: 2.6; inhibition [6]: 60% |
| CCc1cn2c(C3C(C(=O)OC)=C(C)NC(C)=C3C(=O)OC)c(-c3cc(OC)ccc3OC)nc2s1 | inactive | inactive | 2160 |  |  | inhibition [20]: 92% |
| COC(=O)C1=C(C)NC(C)=C(C(=O)OC)C1c1c(-c2cc(OC)ccc2OC)nc2sc(Cl)cn12 | inactive | inactive | 1140 |  |  | inhibition [21]: 91% |
| C=CCOC(=O)C1=C(C)NC(C)=C(C(=O)OCC=C)C1/C=C/c1ccccc1OC |  |  | 940 | 59 | 400 | inhibition [20]: 68%; inhibition at 10 µM [11]: 29%; inhibition at 10 µM [7]: 6%; inhibition at 1 µM [22]: 83%; inhibition at 10 µM [10]: 1%; EC50 [16]: 34 nM |
| COC(=O)C1=C(C)NC(C)=C(C(=O)OC)C1c1c(C(F)(F)F)nc2sc(C)cn12 |  | inactive | 95 | 60 | 12000 | inhibition at 0.1 µM [23]: 64%; IC50 [18]: 31 nM; inhibition [6]: 92% |
| COC(=O)C1=C(C)NC(C)=C(C(=O)OC)C1c1c(-c2c(OC)ccc(OC)c2[N+](=O)[O-])nc2sccn12 | inactive | inactive |  |  |  |  |
| C=CCOC(=O)C1=C(C)NC(C)=C(C(=O)OCC=C)C1c1c(-c2cc(OC)ccc2OC)nc2sccn12 | inactive | inactive | 320 |  |  | inhibition at 1 µM [24]: 32%; inhibition at 5 µM [25]: 81%; inhibition at 100 µM [26]: 31%; EC50 [16]: 340 nM |
| COC(=O)C1=C(C)NC(C)=C(C(=O)OC)C1c1c(-c2cccc(OC)c2)nc2sccn12 |  | inactive |  | 60 | 34200 |  |
| COC(=O)C1=C(C)NC(C)=C(C(=O)OC)C1c1c(-c2cccc(OC(F)(F)F)c2)nc2sccn12 |  | inactive | 18 | 64 | 1400 | IC50 [18]: 58 nM; inhibition [15]: 76% |
